Compound activity from PubChem.
Shown is part of a subset that was picked to be rich in hits.
GSK3 alpha inh: inhibitors of human GSK-3 alpha kinase | P49840 | AID 2650 | inhibition, % at 10 µM | ADP-Glo luminescence, 60 min | 320,000 tested, 0.1% active;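 active = more than half of replicates show inhibition above 20%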;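 also: GST-tagged GSK-3 alpha with peptide substrate and 25 µM ATP; 0% = DMSO neutral wells and 100% = GW8510 positive control wells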
Target sequence (P49840 whole entry, looked up): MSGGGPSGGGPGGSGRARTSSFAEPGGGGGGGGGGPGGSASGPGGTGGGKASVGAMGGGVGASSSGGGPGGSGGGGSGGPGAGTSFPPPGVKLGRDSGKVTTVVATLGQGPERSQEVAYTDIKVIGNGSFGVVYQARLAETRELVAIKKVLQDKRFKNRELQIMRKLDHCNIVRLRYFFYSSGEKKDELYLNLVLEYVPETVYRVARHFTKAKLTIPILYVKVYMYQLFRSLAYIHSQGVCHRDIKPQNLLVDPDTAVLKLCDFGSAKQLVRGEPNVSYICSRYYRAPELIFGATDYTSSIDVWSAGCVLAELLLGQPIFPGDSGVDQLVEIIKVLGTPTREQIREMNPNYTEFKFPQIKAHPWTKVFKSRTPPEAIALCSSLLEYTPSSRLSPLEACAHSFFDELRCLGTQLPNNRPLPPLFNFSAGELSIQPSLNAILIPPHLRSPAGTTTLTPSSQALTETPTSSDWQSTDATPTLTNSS
STK33 inh: human STK33 kinase inhibition; purified STK33, MBP phosphorylation, ADP-Glo luminescence; inhibition, % at 10 µM; 320,000 tested, 0.073% active; AID 2661;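 active = inhibition at or above 25%, using the most active replicate where run in duplicate; inactive = inhibition below 25%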
DYRK1A inh: blocks rat Dyrk1A kinase activity; Q63470; ADP-Glo luminescence, NFATc1 peptide; inhibition, % at 12.5 µM; 310,000 tested, 0.43% active; in the data active = inhibition above about 50%;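 also: plate controls were vehicle with enzyme for no effect and no enzyme for full effect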
GSK3beta inhib: inhibitors of human GSK3beta kinase; activity score (negative = inhibition), % at 10 µM; GST-GSK3beta kinase, ADP-Glo luminescence, 60 min; hits give low values; 300,000 tested, 0.038% active; P49841;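 active = more than half of replicate wells score below -50%, meaning over 50% inhibition versus plate controls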;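 also: 0% = median DMSO wells and -100% = median GW8510 positive control wells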
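Test system: GST-tagged human GSK3beta kinase, cell-free; evaluation: activity score scaled between in-plate DMSO and GW8510 controls; measured by: ADP-Glo luminescence; incubation: 60 min reaction, RT; benchmarks: DMSO and 20 µM GW8510; reagent: peptide substrate plus 25 µM ATP (final); medium: Tris/MgCl2 kinase buffer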
Numbers without * were called inactive; . = not tested or not shown.

SMILES	GSK3 alpha inh	STK33 inh	DYRK1A inh	GSK3beta inhib
CCN(CC)Cc1c(C(=O)N/N=C/c2ccncc2)nnn1-c1nonc1N	101*	4	9	2
COC(=O)c1cc(NC(=O)C2COc3ccccc3O2)cc(C(=O)OC)c1 (configuration not stated)	-2	29*	4	3
NS(=O)(=O)c1ccc(N=Nc2ccc(=O)[nH]c2O)cc1	55*	-2	0	-33
CN1CCN(C=NC2=NN(c3cccc(C(F)(F)F)c3)CC2)CC1	0	30*	-1	0
Oc1ccccc1N=Cc1c(O)ccc2ccccc12	.	.	-1	0
COc1c(C)cccc1C(=O)Nc1ccc(N2CCN(C(=O)c3ccccc3C)CC2)cc1	-3	-1	8	4
N#CC(=C(O)COC(=O)CCC1CCCCC1)c1nc2ccccc2[nH]1	.	.	-3	.
CC(=O)Nc1ccc(C(=O)COC(=O)CCc2ccccc2)c(F)c1	0	-1	0	.
Cc1ccc(S(=O)(=O)NCC(=O)NC2CC2)cc1	0	-1	4	3
COc1cc(/C=N/NC(=O)c2sc(N)c(C#N)c2C)cc(Br)c1O	62*	1	6	-11
Cc1c(NC(=S)NC(=O)c2cccc(Cl)c2)c(=O)n(-c2ccccc2)n1C	-1	1	.	3
CC(=O)Nc1cccc2c1C(=O)NC2=O	72*	1	22	2
COC(=O)CC1C(=O)NCCN1C(=S)Nc1ccc(F)cc1 (configuration not stated)	0	-1	-10	0
COc1ccc(CCNC(=O)CN(CCc2ccccc2)S(C)(=O)=O)cc1OC	-3	-2	-9	1
N#CC(C#N)=Cc1c[nH]c(=O)c(C#N)c1Nc1ccccc1	74*	-2	.	-25
CN1CCN(C2=C(NS(=O)(=O)c3ccccc3)C(=O)c3ccccc3C2=O)CC1	-1	2	-4	0
CCCCn1c(N)c(N(CCOC)C(=O)c2cc(S(=O)(=O)N3CCCCC3)ccc2C)c(=O)[nH]c1=O	0	1	5	0
CCc1ccccc1NC(=O)CSc1nc(C)c(C)o1	.	0	.	-3
CCc1ccc(C2CC(=O)N3CN(c4ccccc4)CSC3=C2C#N)cc1 (configuration not stated)	-1	-1	8	-6
COc1ccc(-c2cnnc(N/N=C/c3ccc(O)cc3)n2)cc1	4	0	34	1
O=C(Nc1ccccc1C(=O)O)c1cccc(C(=O)Nc2ccccc2C(=O)O)c1	-5	57*	6	5
Cc1ccccc1-n1cnnc1SCC(=O)Nc1cccnc1Cl	-1	-1	0	-2
OCC[C@H]1C[C@@H](O)[C@H](O)[C@@]2(CCc3ccccc3CO2)O1	-2	1	-13	.
c1ccc2c(c1)CCN(c1ncnc3nc[nH]c13)C2	21	2	-3	2
CCc1ccc(-c2cc(C(=O)N/N=C/c3ccccn3)[nH]n2)cc1	1	0	1	0
SMILES	GSK3 alpha inh	STK33 inh	DYRK1A inh	GSK3beta inhib
COc1cc(/C=N/NS(=O)(=O)c2ccc(C(C)(C)C)cc2)cc([N+](=O)[O-])c1O	-3	-1	-3	3
O=C(Nc1c(C(=O)O)oc2ccc(Br)cc12)c1ccccc1	75*	0	2	0
CC(C)(C)C(=O)c1sc(Nc2ccccc2)nc1N	82*	2	21	-64*
CCOC(=O)c1nnn(-c2nonc2N)c1-c1ccc(OC)cc1	58*	-1	11	-40
CN1/C(=C/C=C(/C#N)C(N)=O)C(C)(C)c2ccccc21	63*	3	11	-35
CN1CCCC1CCNc1ccc2oc3ccccc3c(=O)c2c1 (configuration not stated)	3	39*	.	-1
Oc1ccc(/C=N/Nc2ccc(C(F)(F)F)cn2)cc1	6	31*	.	-13
O=C(O)c1cc2ccccc2c(N=Nc2cccnc2)c1O	0	1	73*	-5
C#CCOCCOCCOCCNc1nc(N2CCN(C(=O)CCCCCCCCCCNC(=O)[C@H]([C@@H](C)CC)n3cc(CCCCCN)nn3)CC2)nc(N2CCN(C(=O)CCCCCCCCCCNC(=O)[C@H](CO)n3cc(CCCCCN)nn3)CC2)n1	28	9	55*	.
COc1cc(/C=C/C(O)=C/C(=O)/C=C/c2ccc(O)cc2)ccc1O	-3	43*	-1	.
COc1ccc(-c2nc(-c3ccccn3)ncc2S(C)(=O)=O)cc1	.	-2	-3	2
Cc1ccc(-c2nn(-c3ccccc3)cc2CO)cc1	-2	-1	0	1
Cc1[nH]nc2c1C(c1ccsc1)C1=C(CC(C)(C)CC1=O)N2 (configuration not stated)	84*	4	8	-77*
COc1ccc(S(=O)(=O)N2CCN(CCc3ccccc3)CC2)cc1	-1	0	4	2
COc1cccc2cc(C(=O)CS(=O)(=O)c3ccc(C)cc3)c(=O)oc12	-3	-1	4	-54*
NC1=NC(=O)/C(=C\c2ccco2)S1	3	3	47	-1
O=c1c(O)c(-c2ccc(O)c(O)c2)oc2cc(O)cc(O)c12	57*	38*	4	-45
O=C(Nc1nccs1)c1ccc(N2CCOCC2)c([N+](=O)[O-])c1	4	26*	16	-8
CN(C)S(=O)(=O)c1ccc2c(c1)nc(CCC(=O)NCCc1ccc(Cl)cc1)n2C	0	0	-4	0
COc1ccc(CNC(=O)CCC(=O)Nc2nnc(CC(C)C)s2)cc1	-1	0	7	0
COc1cc(/C=C2\CCC/C(=C\c3ccc(O)c(OC)c3)C2=O)ccc1O	-4	2	13	0
CN(C)c1cc2c(c(N(C)C)c1)C(=O)c1ccccc1C2=O	1	40*	6	0
CSc1nc2ncc3c(n2n1)CC1c2ccccc2CCN1C3=O (configuration not stated)	72*	0	0	-27
COc1cc2c(cc1OC)CN(C(=O)C1CCCN(C(=O)c3ccc(Cl)cc3)C1)CC2 (configuration not stated)	-7	0	.	.
CC(=O)n1cc(/C=N/NC(=O)c2sc(C)nc2C)c2ccccc21	8	0	2	-2
SMILES	GSK3 alpha inh	STK33 inh	DYRK1A inh	GSK3beta inhib
C#CCOCCOCCOCCNc1nc(N2CCN(C(=O)CCCCCCCCCCNC(=O)[C@H]([C@@H](C)CC)n3cc(CCCCN=C(N)N)nn3)CC2)nc(N2CCN(C(=O)CCCCCCCCCCNC(=O)[C@H]([C@@H](C)CC)n3cc(CCCCN=C(N)N)nn3)CC2)n1	7	31*	.	.
C/C(NCCCn1ccnc1)=C(\C#N)C(N)=O	51*	-1	6	-22
O=C(N/N=C/c1ccccn1)c1sc2ccccc2c1Cl	21	8	64*	-18
O=C(Nc1ccc(Cl)cc1)c1csc(-c2ccccc2)n1	-3	1	-3	-1
O=C1NCCCc2c1oc1cc(Br)c(O)c(Br)c21	36	12	66*	0
Nc1ccc(N=Nc2ccccc2O)c(N)c1	2	33*	.	1
CC1CCCCN1c1ncnc(N)c1[N+](=O)[O-] (configuration not stated)	1	0	.	-68*
Nc1nc(NCCOCCO)nc(NCC2CCCO2)c1[N+](=O)[O-] (configuration not stated)	60*	-1	-3	-60*
O=C(O)c1cc(-c2ccc(/C=N/Nc3ccc([N+](=O)[O-])cn3)o2)ccc1Cl	.	.	38	-63*
COc1cccc(C2C3=C(CC(C)(C)CC3=O)Nc3n[nH]c(C)c32)c1 (configuration not stated)	78*	-1	7	-86*
O=C(COc1ccc2ccccc2c1)N[C@@H](C(=O)O)c1ccc(O)cc1	-3	-2	1	-3
